Tests used:
Type in all cases: functional
OVCAR-3 = assay: Growth inhibition of human OVCAR3 cells at 10 uM after 48 hrs by SRB assay; conditions: OVCAR-3, 48 h, read-out: GI
Method in brief: (§1)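 Cells grown in RPMI 1640 with 5% FBS and 2 mM L-glutamine, plated at 5000–40,000 cells/well by doubling time and preincubated 24 h (37 °C, 5% CO2); a time-zero plate is TCA-fixed. Single dose added, then 48 h incubation. Fixed with cold TCA, stained with 0.4% SRB, dye solubilized in 10 mM Tris base, absorbance at 515 nm; percent growth vs time-zero and untreated control.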

KM12 = assay: Growth inhibition of human KM12 cells at 10 uM after 48 hrs by SRB assay; conditions: KM12, 48 h, read-out: GI; method in brief: as §1
OVCAR-4 = assay: Growth inhibition of human OVCAR4 cells at 10 uM after 48 hrs by SRB assay; conditions: OVCAR-4, 48 h, read-out: GI; method in brief: as §1
NCI-H522 = assay: Growth inhibition of human NCI-H522 cells at 10 uM after 48 hrs by SRB assay; conditions: NCI-H522, 48 h, read-out: GI; method in brief: as §1
PC-3 = assay: Growth inhibition of human PC3 cells at 10 uM after 48 hrs by SRB assay; conditions: PC-3, 48 h, read-out: GI; method in brief: as §1
UACC-257 = assay: Growth inhibition of human UACC257 cells at 10 uM after 48 hrs by SRB assay; conditions: UACC-257, 48 h, read-out: GI
Method in brief: (§2)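 NCI 60-cell-line screen with a single 10 µM dose. Cells are grown in RPMI 1640 with 5% FBS and 2 mM L-glutamine, plated at 5000–40,000 cells/well according to doubling time, and preincubated 24 h at 37 °C, 5% CO2; time-zero plates are TCA-fixed at that point. Drug exposure is 48 h. Adherent cells are fixed with cold TCA, stained with 0.4% SRB in 1% acetic acid and read at 515 nm. Percent growth is calculated relative to time-zero and untreated controls and reported as GI%.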

A498 = assay: Growth inhibition of human A498 cells at 10 uM after 48 hrs by SRB assay; conditions: A498, 48 h, read-out: GI; method in brief: as §1
M14 = assay: Growth inhibition of human M14 cells at 10 uM after 48 hrs by SRB assay; conditions: M14, 48 h, read-out: GI; method in brief: as §1
OVCAR-8 = assay: Growth inhibition of human OVCAR8 cells at 10 uM after 48 hrs by SRB assay; conditions: OVCAR-8, 48 h, read-out: GI; method in brief: as §1
SK-OV-3 = assay: Growth inhibition of human SKOV3 cells at 10 uM after 48 hrs by SRB assay; conditions: SK-OV-3, 48 h, read-out: GI; method in brief: as §2
OVCAR-5 = assay: Growth inhibition of human OVCAR5 cells at 10 uM after 48 hrs by SRB assay; conditions: OVCAR-5, 48 h, read-out: GI; method in brief: as §1
CCRF-CEM = assay: Growth inhibition of human CCRF-CEM cells at 10 uM after 48 hrs by SRB assay; conditions: read-out: GI; method in brief: as §1
U-251 = assay: Growth inhibition of human U251 cells at 10 uM after 48 hrs by SRB assay; conditions: U-251, 48 h, read-out: GI; method in brief: as §2
SF-268 = assay: Growth inhibition of human SF268 cells at 10 uM after 48 hrs by SRB assay; conditions: SF-268, 48 h, read-out: GI; method in brief: as §1
LOX IMVI = assay: Growth inhibition of human LOXIMVI cells at 10 uM after 48 hrs by SRB assay; conditions: read-out: GI; method in brief: as §1
HT-29 = assay: Growth inhibition of human HT-29 cells at 10 uM after 48 hrs by SRB assay; conditions: HT-29, 48 h, read-out: GI; method in brief: as §1
[1] = Growth inhibition of human HCC2998 cells at 10 uM after 48 hrs by SRB assay; conditions: HCC 2998, 48 h, read-out: GI; method in brief: as §1
BT-549 = assay: Growth inhibition of human BT549 cells at 10 uM after 48 hrs by SRB assay; conditions: BT-549, 48 h, read-out: GI; method in brief: as §1
RPMI-8226 = assay: Growth inhibition of human RPMI8226 cells at 10 uM after 48 hrs by SRB assay; conditions: RPMI-8226, 48 h, read-out: GI; method in brief: as §1
Hs-578T = assay: Growth inhibition of human Hs578T cells at 10 uM after 48 hrs by SRB assay; conditions: read-out: GI; method in brief: as §1
SF-295 = assay: Growth inhibition of human SF295 cells at 10 uM after 48 hrs by SRB assay; conditions: SF-295, 48 h, read-out: GI; method in brief: as §1
MOLT-4 = assay: Growth inhibition of human MOLT4 cells at 10 uM after 48 hrs by SRB assay; conditions: MOLT-4, 48 h, read-out: GI; method in brief: as §1
HL-60(TB) = assay: Growth inhibition of human HL-60(TB) cells at 10 uM after 48 hrs by SRB assay; conditions: HL-60, 48 h, read-out: GI
Method in brief: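 Single-concentration pass across the 60-line panel in RPMI 1640 with 5% FBS. Cells preincubated 24 h, then exposed 48 h at 37 °C, 5% CO2. Read by SRB staining with absorbance at 515 nm. Percent growth is taken relative to time-zero and untreated controls and reported as percent growth inhibition (GI %).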

[2] = Growth inhibition of human NCI-ADR-RES cells at 10 uM after 48 hrs by SRB assay; conditions: read-out: GI; method in brief: as §1
NCI-H460 = assay: Growth inhibition of human NCI-H460 cells at 10 uM after 48 hrs by SRB assay; conditions: NCI-H460, 48 h, read-out: GI; method in brief: as §1
ACHN = assay: Growth inhibition of human ACHN cells at 10 uM after 48 hrs by SRB assay; conditions: read-out: GI; method in brief: as §1
SK-MEL-2 = assay: Growth inhibition of human SK-MEL-2 cells at 10 uM after 48 hrs by SRB assay; conditions: SK-MEL-2, 48 h, read-out: GI; method in brief: as §1
HCT-116 = assay: Growth inhibition of human HCT116 cells at 10 uM after 48 hrs by SRB assay; conditions: HCT-116, 48 h, read-out: GI; method in brief: as §1
SF-539 = assay: Growth inhibition of human SF539 cells at 10 uM after 48 hrs by SRB assay; conditions: SF-539, 48 h, read-out: GI; method in brief: as §1
NCI-H322M = assay: Growth inhibition of human NCI-H322M cells at 10 uM after 48 hrs by SRB assay; conditions: read-out: GI; method in brief: as §1
MDA-MB-435 = assay: Growth inhibition of human MDA-MB-435 cells at 10 uM after 48 hrs by SRB assay; conditions: MDA-MB-435, 48 h, read-out: GI; method in brief: as §1
UO-31 = assay: Growth inhibition of human UO31 cells at 10 uM after 48 hrs by SRB assay; conditions: UO-31, 48 h, read-out: GI; method in brief: as §2
NCI-H226 = assay: Growth inhibition of human NCI-H226 cells at 10 uM after 48 hrs by SRB assay; conditions: NCI-H226, 48 h, read-out: GI; method in brief: as §1
UACC-62 = assay: Growth inhibition of human UACC62 cells at 10 uM after 48 hrs by SRB assay; conditions: UACC-62, 48 h, read-out: GI; method in brief: as §2
SR = assay: Growth inhibition of human SR cells at 10 uM after 48 hrs by SRB assay; conditions: read-out: GI; method in brief: as §2

SMILES	inhibition of growth at 10 µM (OVCAR-3)	inhibition of growth at 10 µM (KM12)	inhibition of growth at 10 µM (OVCAR-4)	inhibition of growth at 10 µM (NCI-H522)	inhibition of growth at 10 µM (PC-3)	inhibition of growth at 10 µM (A498)	inhibition of growth at 10 µM (M14)	inhibition of growth at 10 µM (OVCAR-8)	inhibition of growth at 10 µM (SK-OV-3)	inhibition of growth at 10 µM (OVCAR-5)	inhibition of growth at 10 µM (CCRF-CEM)	inhibition of growth at 10 µM (SF-268)	inhibition of growth at 10 µM (LOX IMVI)	inhibition of growth at 10 µM (HT-29)	inhibition of growth at 10 µM [1]	inhibition of growth at 10 µM (BT-549)	inhibition of growth at 10 µM (RPMI-8226)	inhibition of growth at 10 µM (Hs-578T)	inhibition of growth at 10 µM (MOLT-4)	inhibition of growth at 10 µM (HL-60(TB))	further results
O=c1c2cccc3c(NCCO)ccc(c32)c2nc3ccccc3n12	< 20%	< 20%	< 20%	< 20%	< 20%	32.9%	< 20%	< 20%	< 20%	< 20%	< 20%	< 20%	< 20%	< 20%	< 20%	< 20%	28.6%	< 20%	< 20%	< 20%	inhibition of growth at 10 µM (UACC-257): < 20%; inhibition of growth at 10 µM (U-251): < 20%; inhibition of growth at 10 µM (SF-295): < 20%; inhibition of growth at 10 µM [2]: < 20%; inhibition of growth at 10 µM (NCI-H460): 42.8%; inhibition of growth at 10 µM (ACHN): < 20%; inhibition of growth at 10 µM (SK-MEL-2): < 20%; inhibition of growth at 10 µM (HCT-116): < 20%; inhibition of growth at 10 µM (SF-539): < 20%; inhibition of growth at 10 µM (NCI-H322M): < 20%; inhibition of growth at 10 µM (MDA-MB-435): < 20%; inhibition of growth at 10 µM (UO-31): 38.3%; inhibition of growth at 10 µM (NCI-H226): < 20%; inhibition of growth at 10 µM (UACC-62): 23.6%
O=c1c2cccc3c(NC4CCCCC4)ccc(c32)c2nc3ccccc3n12	< 20%	< 20%	< 20%	38.5%	20.1%	< 20%	< 20%	< 20%	< 20%	< 20%	34.6%	< 20%	26.6%	23.1%	48.3%	< 20%	24.4%	< 20%	50.2%	37.4%	inhibition of growth at 10 µM [2]: < 20%; inhibition of growth at 10 µM (SR): 98.9%; inhibition of growth at 10 µM (NCI-H460): 65.3%; inhibition of growth at 10 µM (ACHN): 27.1%; inhibition of growth at 10 µM (HCT-116): < 20%; inhibition of growth at 10 µM (SF-539): < 20%; inhibition of growth at 10 µM (NCI-H322M): < 20%; inhibition of growth at 10 µM (MDA-MB-435): < 20%; inhibition of growth at 10 µM (UO-31): 58.6%; inhibition of growth at 10 µM (NCI-H226): 28%; inhibition of growth at 10 µM (UACC-62): < 20%
CCCCNc1ccc2c3c1cccc3c(=O)n1c3ccccc3nc21	< 20%	22.3%	< 20%	28.1%	< 20%	< 20%	< 20%	< 20%	< 20%	< 20%	25%	< 20%	24.1%	< 20%	26%	< 20%	< 20%	< 20%	30.6%	36.6%	inhibition of growth at 10 µM [2]: < 20%; inhibition of growth at 10 µM (SR): 84.4%; inhibition of growth at 10 µM (NCI-H460): 51.6%; inhibition of growth at 10 µM (ACHN): < 20%; inhibition of growth at 10 µM (HCT-116): < 20%; inhibition of growth at 10 µM (SF-539): < 20%; inhibition of growth at 10 µM (NCI-H322M): < 20%; inhibition of growth at 10 µM (MDA-MB-435): < 20%; inhibition of growth at 10 µM (UO-31): 41.4%; inhibition of growth at 10 µM (NCI-H226): 26.3%; inhibition of growth at 10 µM (UACC-62): < 20%
